Assay [1] deals with Fusarium verticillioides. Put plainly: Antifungal activity against Fusarium verticillioides assessed as growth inhibition by broth microdilution method.
Assay [2] relates to Fusarium incarnatum. Description: Antifungal activity against Fusarium incarnatum assessed as growth inhibition by broth microdilution method. Format: functional, organism-based. In general terms: Broth dilution looks for growth in wells or tubes with falling amounts of substance.
Assay [3] has as its system Fusarium incarnatum. Description: Antifungal activity against Fusarium incarnatum assessed as growth inhibition at 1 mg/mL by broth microdilution method. It is filed as functional. To be noted: read-out: GI.
In assay [4] the test system is Fusarium verticillioides. Put plainly: Antifungal activity against Fusarium verticillioides assessed as growth inhibition by broth microdilution method. Format: functional, organism-based. Put shortly: (§1)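 F. verticillioides strain M-7075, a maize isolate, was kept as a monosporic culture on V8 juice medium. Four-day-old spores were suspended at 10^5 spores/mL in glucose-mineral salts medium. Compound in filter-sterilized DMSO (final ≤2-4%) was tested at 0.10–1.70 mg/mL, in duplicate, alongside DMSO and untreated controls. Germination relative to control mycelial growth (100%) was scored visually by inverted microscope. MIC was the lowest concentration giving complete inhibition, and IC50 came from probit analysis.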

In assay [5] the test system is Fusarium. Put plainly: Antifungal activity against Fusarium fusiformis assessed as growth inhibition by broth microdilution method. Format: functional, organism-based.
In assay [6] the test system is Fusarium. Description: Antifungal activity against Fusarium fusiformis assessed as growth inhibition at 1 mg/mL by broth microdilution method. It is filed as functional.
The subject of assay [7] is Fusarium verticillioides. Put plainly: Antifungal activity against Fusarium verticillioides assessed as growth inhibition at 1 mg/mL by broth microdilution method. It is filed as functional. In outline:
as §1

One may read the MIC as the smallest concentration in the dilution series that meets the test's criterion for growth inhibition. In the case of `COc1cc(C2OCC3C(c4ccc(O)c(OC)c4)OCC23)ccc1O` (racemic) [(+/-)-PINORESINOL], the MIC in assay [1] was 1000 µg/mL.
The same measure, in the same setting: then `COc1cc(/C=C/C=O)ccc1O` [CONIFERYL ALDEHYDE], with 400 µg/mL.
A word on the IC50: it is the concentration that gives 50% inhibition. In general, inhibition refers to the change of the read-out against control, counted positive when it falls. Regarding `COc1cc2ccc(=O)oc2cc1O` [SCOPOLETIN], the IC50 in assay [2] is 470 µg/mL; in assay [4], 730 µg/mL; in assay [5], 820 µg/mL. Further, in assay [3], the inhibition of growth at 1000 µg/mL was determined as 66.2%. Besides, the minimum inhibitory concentration (MIC) in assay [4] came to 1500 µg/mL. The inhibition at 1000 µg/mL came out at 51.8% in assay [6] and 90% in assay [7].
`COc1cc(C=O)ccc1O` [VANILLIN]: the MIC in assay [1] was 600 µg/mL.

(Values after ChEMBL document CHEMBL3046103, “Antifungal synergistic effect of scopoletin, a hydroxycoumarin isolated from Melia azedarach L. fruits” (J Agric Food Chem, 2005).)
